High-throughput results from PubChem.
PGC1a Ac signal: compounds raising PGC1a acetylation signal, primary screen, PGC1a modulator project, cell-based, U2OS, AlphaScreen, signal-increasing mode; overnight; activation, % at 15.6 µM; 0.21% of 350,000 active; AID 651723, 2012;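 active means every replicate reaching activation of at least 50%, whatever the mean replicate activation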;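 further: hits raise the AlphaScreen acetylation signal above neutral controls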
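System: flag-PGC1a/GCN5 U2OS cells / Input: 7000 cells/well / Compound: single test concentration per compound / Incubation: overnight compound treatment, 37 °C / Technique: AlphaScreen on lysates with anti-acetyl-lysine antibody, acceptor and donor beads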
Numbers stand for hits; 0 = inactive. A selection follows.

SMILES | PGC1a Ac signal
COc1cc(-c2cnc3c(NC=O)cc(-c4ccccc4)cn23)cc(OC)c1OC | 105
CC(C)CCCCCCCCCCCCC(=O)NCC(=O)NC1C(O)C(O)C(Nc2ncnc3nc[nH]c23)OC1C(O)CO (stereo not given) | 0
CC(=O)c1ccc(N2CCN(c3ccc(S(=O)(=O)NCCCN(C)C)cc3[N+](=O)[O-])CC2)cc1 | 95
N#C/C(=C(/O)c1ccco1)c1nc2ccccc2[nH]1 | 60.8
Cc1ccc(S(=O)(=O)/N=C2/C=C(Sc3ncn[nH]3)C(=O)c3ccccc32)cc1 | 0
O=C(NC(=S)N1CCN(Cc2ccccc2)CC1)c1cccnc1 | 0
CC1CCCC=CC2CC(OC(=O)CN(C)C)CC2C(O)C=CC(=O)O1 (stereo not given) | 0
CC(C)(O)C#Cc1ccc(C(=O)NC(CCCNC(N)=O)C(=O)O)s1 (stereo not given) | 0
CN(C)C(=S)Nc1ccc(Br)c(Cl)c1 | 0
CC(=O)Nc1cccc(-c2ccnc3c2CC(C)(C(=O)Nc2ccc4c(c2)OCO4)O3)c1 (stereo not given) | 69.8
CC(C)(C)c1ccc(NC(=O)N2CCN(c3ccc([N+](=O)[O-])cn3)CC2)cc1 | 191.5
Cc1ccc(-c2cc(C(=O)NCC3CCCO3)c3ccccc3n2)cc1C (stereo not given) | 0
COc1cccc2c1C(=O)c1c(O)c3c(c(O)c1C2=O)CC(O)(C(C)=O)CC3OC1CC(N(C)C)C(O)C(C)O1 (stereo not given) | 0
CCOc1ccc(/C=C/C(=O)Oc2ccccc2)cc1 | 154
N#C/C(=C\C=C\c1ccccc1[N+](=O)[O-])C(=O)NCc1ccccc1 | 127.6
COc1ccc(CN(C)C[C@@H]2Oc3ccc(NS(=O)(=O)c4c(C)noc4C)cc3C(=O)N([C@H](C)CO)C[C@H]2C)cc1 | 0
Cc1cc(C)c2nc(N3CCCC(C(=O)N4CCC(C(N)=O)CC4)C3)sc2c1 (stereo not given) | 0
O=C(CC(Nc1ccc(F)cc1)C(=O)O)c1ccccc1 (stereo not given) | 76
O=C(C[C@@H]1CC[C@@H](NC(=O)C2CCC2)[C@H](CO)O1)NCC1CC1 | 0
Cc1cc(C)cc(NC(=O)c2ccc([N+](=O)[O-])o2)c1 | 246.5
CN1/C(=C\C(=O)c2cccc(S(=O)(=O)N3CCCCC3)c2)C(C)(C)c2ccccc21 | 0
CC/C(=C(\c1ccc(O)cc1)c1ccc(OCCN(C)C)cc1)c1ccccc1 | 62.5
CCC(=O)Nc1ccc2c(c1)OC[C@@H](C)N(C(=O)c1cnccn1)C[C@H](C)[C@H](OC)CN(C)C2=O | 0
S=c1sc2c(Cl)ncnc2n1-c1ccccc1 | 0
Cc1ccc(/C=C2/CNC/C(=C/c3ccc(C)cc3)C2=O)cc1 | 0
SMILES | PGC1a Ac signal
CCC(=O)N(C)C[C@@H]1Oc2ncc(C#CCc3ccccc3)cc2C(=O)N([C@H](C)CO)C[C@@H]1C | 0
O=C1CCN(S(=O)(=O)c2ccc(Cl)cc2)N1 | 63
CC1=C(C(=O)OCc2ccc3c(c2)OCO3)C(c2ccc(Cl)cc2)NC(=O)N1 (stereo not given) | 0
COc1ccc(C(CC(=O)Nc2ccccn2)N2Cc3ccccc3C2=O)cc1 (stereo not given) | 0
O=C(Nc1cccc2c1CCCC2)c1ccccc1Br | 0
CC1=NN(C(=O)c2ccc(C)cc2)C(O)(C(F)(F)OC(F)(F)F)C1 (stereo not given) | 55
CC(=O)c1cccc(-n2nnnc2SCC(=O)NNC(=O)C(C)C)c1 | 0
CC(C)C#Cc1ccc([C@@H]2[C@H](CO)N3C(=O)CN(C(=O)NC4CCCC4)C[C@@H]23)cc1 | 0
O=C(c1ccccc1)C1OC1C(=O)c1ccccc1 (stereo not given) | 77
C=CCNS(=O)(=O)c1cccc2cc(C(=O)O)c(O)cc12 | 0
CCC(=O)Nc1nnc(SCCOC)s1 | 0
COc1ccccc1NC(=O)CCC(=O)Nc1ccccc1OC | 54.0
O=C(c1ccc(F)cc1)N1CC(=O)N2[C@H](CO)[C@@H](c3ccc(C#CCC4CCCC4)cc3)[C@@H]2C1 | 0
CCC(=O)Nc1ccc(C(=O)Cn2ncc(Cl)c(Cl)c2=O)cc1 | 265
C[C@@H]1CN([C@@H](C)CO)C(=O)c2c(c3ccccc3n2C)-c2ccccc2CO[C@@H]1CN(C)C(=O)c1cc(Cl)cc(Cl)c1 | 96
COc1ccc(C2(NC(C)=O)CCN(C(=O)CCC(=O)O)CC2)cc1 | 0
COC(=O)c1cccc2c1-c1ccccc1/C2=N/O | 0
C[C@@H]1CN([C@H](C)CO)S(=O)(=O)c2ccc(C3=CCCCC3)cc2O[C@H]1CN(C)Cc1ccccc1 | 0
CCC(C)(C)n1nnnc1C(c1cccnc1)N1CCCC(C)C1 (stereo not given) | 0
O=C(Nc1ccc(F)cc1)N1CC(=O)N2[C@@H](CO)[C@@H](c3ccc(-c4ccccc4)cc3)[C@@H]2C1 | 0
CC12CC(c3ccccc3O1)N(C(=O)c1ccc(Br)o1)C(=O)N2c1ccccc1 (stereo not given) | 0
CC(C)NC(=O)NCC[C@H]1CC[C@H](NC(=O)c2ccc(F)cc2)[C@H](CO)O1 | 0
O=C1C=CCCN1C(=O)/C=C/c1cccc(Br)c1 | 0
O=c1c2cccnc2n(-c2ccccc2)n1Cc1ccc(Cl)cc1 | 0
CCOC(=O)COc1ccc(/C=C/[N+](=O)[O-])c(OCC(=O)OCC)c1 | 77
